{
  "source": "ChEMBL document CHEMBL4422632",
  "about": "“Design of Novel Inhibitors of Human Thymidine Phosphorylase: Synthesis, Enzyme Inhibition, in Vitro Toxicity, and Impact on Human Glioblastoma Cancer” (J Med Chem, 2019)",
  "details_in_all_cases": "read-out: Activity",
  "key": {"[1]": {"experiment": "Cytotoxicity against human HepG2 cells assessed as cell viability at 25 uM after 72 hrs by neutral red uptake-based assay relative to control", "in_short": "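Cells grown in DMEM with 10% FBS at 37 °C, 5% CO₂; seeded 2 x 10³ cells/well, adhered 24 h, then exposed 72 h. MTT: 1 mg/mL for 3 h, formazan in DMSO, absorbance 595 nm. NRU: neutral red 25 µg/mL in serum-free medium for 3 h, desorbed in ethanol:acetic acid:water. Viability as % of untreated control; mean ± SEM of three to five independent experiments in triplicate.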"}, "[2]": {"experiment": "Cytotoxicity against human U87MG cells assessed as cell viability at 50 uM after 72 hrs by MTT assay relative to control", "type": "cell-based, U-87MG ATCC", "in_short": "(§1)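 Cells kept in DMEM with 10% heat-inactivated FBS, 1% penicillin-streptomycin and 0.1% fungizone at 37 °C, 5% CO₂. U-87 MG seeded at 2 x 10^3 cells/well, RAW 264.7 at 5 x 10^2, adhered 24 h, then exposed 72 h. MTT: 1 mg/mL for 3 h, formazan in DMSO, A595. NRU: 25 μg/mL dye, 3 h, ethanol:acetic acid:water desorb. Untreated wells = 100%; three to five independent experiments in triplicate.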"}, "[3]": {"experiment": "Cytotoxicity against human U87MG cells assessed as cell viability at 25 uM after 72 hrs by neutral red uptake-based assay relative to control", "set-up": "species or system U-87MG ATCC", "in_short": "as §1"}},
  "data": [
    {"smiles": "O=c1[nH]c(CNC(CO)CO)c(I)c(=O)[nH]1", "values": [
      {"measurement": "viability at 72 h, 25 µM", "setting": "[1]", "result": 102, "unit": "%"},
      {"measurement": "viability at 72 h, 50 µM", "setting": "[2]", "result": 97, "unit": "%"},
      {"measurement": "viability at 72 h, 25 µM", "setting": "[3]", "result": 99, "unit": "%"}
    ]}
  ]
}
